Sampled rows, rich in hits. Any-hit rate of the full collection: about 4.5%.
OX1R antag-1 = OX1R (HCRTR1) antagonists, primary screen, fluorescence, CHO/OX1R cells, Fluo-8 calcium, orexin A. Fluo-8 calcium fluorescence. inhibition, % at 5 µM. hit rate 0.43% among 330,000;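 active means inhibition above its plate's threshold, mean inhibition of all tested compounds on the plate plus 3 SD, cut at about 37% in these data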;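 further: 0% = orexin A challenge wells and 100% = SB-334867-A antagonist wells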
TAAR1 ag = human TAAR1 agonists, primary screen, Fluo-8 calcium fluorescence, CHO RD-HGA16 cells; Trace amine-associated receptor 1 (Homo sapiens), Q96RJ0; hit rate 0.99% among 360,000; vehicle wells 0%, saturating PEA agonist 100%; activation, % at 3 µM;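 active means activation above the mean activation of all test compounds in the run plus 3 SD, cut at about 38% in these data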
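Repeats: no replicates (n 1) | Material: CHO-derived RD-HGA16 cells with stable Gα16 and human TAAR1 | Technique: Kinetic Fluo-8 calcium fluorescence | Schedule: 17-24 h seeding, 75 min 37 °C dye, 30 min RT | Evaluation: % activation from peak over basal fluorescence ratio, DMSO-to-PEA scaled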
CHO parental Ca = ATP-evoked calcium signal inhibitors, parental CHO, primary screen, counter-screen for OX1R antagonist project, cell-based, fluorescence, Fluo-8 calcium dye; parental CHO-K1, ATP-induced calcium, Fluo-8 fluorescence; inhibition, % at 5.6 µM; hit rate 0.63% among 330,000; AID 463079, 2010;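 active means inhibition above that plate's mean sample inhibition plus 3 SD, cut at about 26% in these data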;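 further: 0% = ATP-challenged DMSO wells and 100% = DMSO wells without ATP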
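Material: parental CHO cells / Compound: single nominal dose of 5.6 µM per compound / Signal: Fluo-8 fluorescence / Replicates: singlicate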
TAAR1 antagonist = human TAAR1 antagonists, primary screen, Fluo-8 calcium fluorescence, CHO RD-HGA16 cells. inhibition, % at 3 µM. hit rate 1.5% among 360,000. Trace amine-associated receptor 1 (Homo sapiens), Q96RJ0. AID 624466, 2012. antagonist;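 active means inhibition above a per-plate cutoff, the mean inhibition of test compounds on that plate plus 3 SD, cut at about 49% in these data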;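 further: 0% = DMSO plus EC80 beta-PEA response and 100% = DMSO alone without agonist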
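Material: CHO RD-HGA16 cells bearing hTAAR1; compound dosing: one-point dosing, 3 µM nominal final; schedule: dye loading 75 min at 37 °C, then 30 min room temperature; measured by: calcium fluorescence with Fluo-8; control set: vehicle and agonist controls; replication: n of 1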
GPR7 antagonist = GPR7 receptor antagonists, primary screen, cell-based, fluorescence, single concentration. Neuropeptides B/W receptor type 1 (Homo sapiens), P48145. GPR7-expressing cells, fluorescence antagonist assay. inhibition, % at 4.4 µM. hit rate 1.1% among 290,000. AID 1861, 2009; in the data active means inhibition above about 16%, passing the limit was not always enough;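 further: cells stimulated with the agonist NPW; 0% = agonist with vehicle and 100% = vehicle without agonist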
Target sequence (P48145 whole entry, looked up): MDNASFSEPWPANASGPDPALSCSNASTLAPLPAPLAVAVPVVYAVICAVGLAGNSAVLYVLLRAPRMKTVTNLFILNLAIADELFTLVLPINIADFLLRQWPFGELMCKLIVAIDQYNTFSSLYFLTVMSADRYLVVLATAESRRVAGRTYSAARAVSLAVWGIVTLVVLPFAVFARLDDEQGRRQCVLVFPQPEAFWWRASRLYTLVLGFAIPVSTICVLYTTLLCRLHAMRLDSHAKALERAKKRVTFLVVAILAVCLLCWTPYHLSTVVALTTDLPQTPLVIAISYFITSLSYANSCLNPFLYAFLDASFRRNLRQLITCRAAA
OX1R antag-2 = antagonists of human orexin 1 receptor (OX1R) | Orexin/Hypocretin receptor type 1 (Homo sapiens), O43613 | OX1R-expressing cells, FRET antagonist read-out | inhibition, % at 6.6 µM | hit rate 1.8% among 330,000; in the data active means inhibition mostly above about 38%, no sharp cut-off; inactive means mostly below about 40%;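 further: 0% = agonist challenge alone and 100% = reference antagonist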
GPR7 antag cf = GPR7 receptor antagonists, confirmation, cell-based, fluorescence, single concentration. GPR7-expressing cells, calcium fluorescence antagonist mode. inhibition, % at 4.4 µM. AID 1952, 2009. hit rate 52% among 2,400. shares compounds with GPR7 antagonist; in the data active means inhibition above about 24%;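 further: stimulated with the GPR7 agonist NPW; 0% = agonist plus vehicle and 100% = vehicle alone without agonist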
MCHR1 antag = MCHR1 antagonists in cells, counter-screen for GPR7 antagonist project, cell-based, fluorescence, human | shares compounds with GPR7 antagonist | MCHR1-expressing cells, fluorescence antagonist assay | inhibition, % at 4.4 µM | hit rate 62% among 2,400 | AID 2148, 2009; in the data active means inhibition above about 22%;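 further: 0% = vehicle with agonist and 100% = vehicle without agonist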
* = called active by the depositor.

How did COc1ccc(-c2cc(-c3ccccc3)[n+](C)c(-c3ccccc3)c2)cc1 do in these assays?
OX1R antag-1: -18; TAAR1 ag: 6; CHO parental Ca: -17; TAAR1 antagonist: 13; GPR7 antagonist: 33*; OX1R antag-2: 21; GPR7 antag cf: 42*; MCHR1 antag: 38*

What do the screens show for `COCCOC(=O)c1c(N)n(Cc2ccc(OC)cc2)c2nc3ccccc3nc12`?
OX1R antag-1: 7; TAAR1 ag: 16; CHO parental Ca: -25; TAAR1 antagonist: 0; GPR7 antagonist: 30*; OX1R antag-2: 59; GPR7 antag cf: 21; MCHR1 antag: 19

What do the screens show for `CC1CN2C(=O)C1(c1ccccc1)C(=O)NC2=S` (stereo not given)?
TAAR1 ag: 2; TAAR1 antagonist: -17

How did CC(=O)Nc1nnc(CCN(CCc2nnc(NC(C)=O)s2)[N+](=O)[O-])s1 do in these assays?
OX1R antag-1: 2; TAAR1 ag: 4; CHO parental Ca: 8; TAAR1 antagonist: 10; GPR7 antagonist: 32*; OX1R antag-2: 3; GPR7 antag cf: -8; MCHR1 antag: -5

What do the screens show for `CC1CCOC(=O)C=CC=CC(=O)OC2CC3OC4C5OC5(C)C(O)CC4(COC(=O)C1O)C2(C)C31CO1` (stereo not given)?
TAAR1 ag: 1; TAAR1 antagonist: 6

Results for COc1ccc(NP(=O)(Oc2ccc(Cl)cc2)Oc2ccc(Cl)cc2)cc1OC ?
OX1R antag-1: -26; TAAR1 ag: -1; CHO parental Ca: -17; TAAR1 antagonist: 39; GPR7 antagonist: 0; OX1R antag-2: 32

Results for CCOC(=O)C1(c2ccccc2)CCN(CCC(=O)Nc2ccc(OC)cc2)CC1 ?
TAAR1 ag: 5; TAAR1 antagonist: -16

How did Cc1cccc2nc(-c3ccccc3)c(-c3ccc(CN4CCC(n5c(=O)[nH]c6ccccc65)CC4)cc3)nc12 do in these assays?
TAAR1 ag: 2; TAAR1 antagonist: 27

What do the screens show for `COc1ccc(-[n+]2c(-c3ccccc3)cc(-c3ccc(C)cc3)cc2-c2ccccc2)cc1`?
OX1R antag-1: 18; TAAR1 ag: 6; CHO parental Ca: 45*; TAAR1 antagonist: 11; GPR7 antagonist: 72*; OX1R antag-2: 27; GPR7 antag cf: 70*; MCHR1 antag: 65*

Results for OC[C@@H](O)CCl ?
OX1R antag-1: -15; CHO parental Ca: -1; OX1R antag-2: 15

How did C[C@]12C=CC(=O)C=C1CC[C@@H]1[C@@H]2CC[C@]2(C)C(=O)CC[C@@H]12 do in these assays?
TAAR1 ag: 1; TAAR1 antagonist: 10

How did O=C(COc1ccc(Cl)cc1)N1CCN(Cc2ccc([N+](=O)[O-])cc2)CC1 do in these assays?
OX1R antag-1: -21; TAAR1 ag: 3; CHO parental Ca: -16; TAAR1 antagonist: 20; GPR7 antagonist: 30*; OX1R antag-2: 18; GPR7 antag cf: 28*; MCHR1 antag: 46*

Bioassay records as filed in PubChem BioAssay.
